# Measurements collected from several papers.
# Each line is one published result; the experiments were not run side by side.
# Read-out: microbial growth
Compound,organism,test,test system,setting,MIC
O=C(O)CN1C(=O)/C(=C/c2ccc(-c3ccc(N(c4ccccc4)c4ccccc4)cc3)cc2)SC1=S,Bacillus cereus,broth dilution,ATCC10876,,7.8 µg/mL
Cc1cc(NS(=O)(=O)c2ccc(N)cc2)no1,Salmonella enterica,,,"20 h, pH 7.2",64 µg/mL
O=c1cc(-c2ccc(O)c(O)c2)oc2cc(O)cc(O)c12,Helicobacter pylori,broth dilution,,,3.9 µg/mL
C[C@@H](O)[C@H]1C(=O)N2C(C(=O)O)=C(S[C@@H]3CN[C@H](C(=O)N(C)C)C3)[C@H](C)[C@H]12,Salmonella enterica,broth dilution,ENTERITIDIS,clinical isolate,≤ 0.5 µg/mL
O=C(Nc1ncc([N+](=O)[O-])s1)c1ccncc1F,Helicobacter pylori,broth dilution,26695,27 h,3.7 µM
CCN1CCN(c2cc3c(cc2F)c(=O)c(C(=O)O)cn3C2CC2)CC1,Salmonella enterica,,ENTERITIDIS,"20 h, pH 7.2",0.0625 µg/mL
Oc1ccc(-c2nc(-c3ccc(Oc4ccc(C(F)(F)F)cc4)cc3)no2)cc1,Bacillus cereus,broth dilution,ATCC13061,,2 µg/mL
C=C[C@@]1(C)C=C2CC[C@@H]3[C@](C)(CCC[C@@]3(C)C(=O)O)[C@H]2CC1,Helicobacter pylori,broth dilution,,,31.2 µg/mL
O=C(O)c1cn(C2CC2)c2cc(N3CCNCC3)c(F)cc2c1=O,Bacillus cereus,broth dilution,ATCC10876,,0.12 µg/mL
O=C(Nc1ncc([N+](=O)[O-])s1)c1ccncc1,Helicobacter pylori,broth dilution,26695,27 h,16 µM
CC1(C)S[C@@H]2[C@H](NC(=O)[C@H](N)c3ccccc3)C(=O)N2[C@H]1C(=O)O,Salmonella enterica,,,"20 h, pH 7",1 µg/mL
O=C(O)CN1C(=O)/C(=C/c2c3ccccc3c(-c3ccc(N(c4ccccc4)c4ccccc4)cc3)c3ccccc23)NC1=S,Bacillus cereus,broth dilution,ATCC10876,,> 1000 µg/mL
CS(=O)(=O)c1ccc([C@@H](O)[C@@H](CF)NC(=O)C(Cl)Cl)cc1,Salmonella enterica,,"F98, TYPHIMURIUM","20 h, pH 5.5",4 µg/mL
O=C(Nc1ncc([N+](=O)[O-])s1)c1cccnc1F,Helicobacter pylori,broth dilution,26695,27 h,3.7 µM
O=C1NC(=S)S/C1=C\c1ccc(-c2ccc(N(c3ccccc3)c3ccccc3)cc2)cc1,Bacillus cereus,broth dilution,ATCC10876,,1000 µg/mL
CO/N=C(\C(=O)N[C@@H]1C(=O)N2C(C(=O)O)=C(CSC(=O)c3ccco3)CS[C@H]12)c1csc(N)n1,Salmonella enterica,,,"20 h, pH 7.2",1 µg/mL
